Molecules are shown by their SMILES. Calls of active or inactive are those of the source. The calls are words filed in the database; no cut-off is given here.

In this test the target is P2Y purinoceptor 12 (Homo sapiens) (UniProt Q9H244). The experiment in a line: Agonist activity at P2Y12 in human platelets assessed as effect on VASP phosphorylation at 200 uM by CY-QUANT VASP/P2Y12 ELISA method. The gist of the method: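 VASP phosphorylation read by CY-QUANT VASP/P2Y12 ELISA kit, run per manufacturer's instructions. Platelets were exposed to PGE1, and PGE1-induced phosphorylation was set as 100%. ADP served as the P2Y12 agonist reference. Compounds were tested at 200 µM together with ADP. Per se effect at 200 µM was checked with PGE1 alone, without ADP.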
Sequence of P2Y purinoceptor 12 (Homo sapiens) (Q9H244 whole entry): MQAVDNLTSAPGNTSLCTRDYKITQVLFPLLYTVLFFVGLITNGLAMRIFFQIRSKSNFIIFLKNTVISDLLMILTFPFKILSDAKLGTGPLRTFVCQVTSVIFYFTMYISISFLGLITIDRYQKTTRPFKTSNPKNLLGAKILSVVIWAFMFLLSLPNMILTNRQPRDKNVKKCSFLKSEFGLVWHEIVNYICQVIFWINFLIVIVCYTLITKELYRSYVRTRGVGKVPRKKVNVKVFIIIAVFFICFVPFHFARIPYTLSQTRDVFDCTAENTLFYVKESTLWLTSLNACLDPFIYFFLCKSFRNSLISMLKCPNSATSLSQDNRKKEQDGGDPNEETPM
(An ELISA detects its analyte on a solid surface through an enzyme-linked reagent.)
As to `Cn1nc2cccc([N+](=O)[O-])c2n1`, the result was inactive. The value for `CCn1nnc2c([N+](=O)[O-])cccc21` was “inactive”; that for `CCCCCn1nc2cccc([N+](=O)[O-])c2n1` was “inactive”. Regarding `O=[N+]([O-])c1cccc2nn(Cc3ccccc3)nc12`, the outcome was inactive.

For the compound `CCCCCn1nnc2c([N+](=O)[O-])cccc21`, the outcome was inactive. The value for `CCCCCCn1nc2cccc([N+](=O)[O-])c2n1` was “inactive”; that for `O=C(c1ccccc1)n1nnc2c([N+](=O)[O-])cccc21` was “inactive”. As for `CCn1nc2cccc([N+](=O)[O-])c2n1`, the outcome was inactive. For the compound `CCCCCCCn1nc2cccc([N+](=O)[O-])c2n1`, the result was inactive. Take `O=[N+]([O-])c1cccc2nn(CCCCl)nc12`: the outcome was inactive. Take `Cc1ccc(S(=O)(=O)n2nnc3c([N+](=O)[O-])cccc32)cc1`: the outcome was inactive. Take `Cn1nnc2c([N+](=O)[O-])cccc21`: the outcome was inactive. The value for `CCCCCCCn1nnc2c([N+](=O)[O-])cccc21` was “inactive”; that for `Cn1nnc2cccc([N+](=O)[O-])c21` was “inactive”; that for `CCCCCCn1nnc2c([N+](=O)[O-])cccc21` was “inactive”. The result for `O=[N+]([O-])c1cccc2c1nnn2CCCCl` reads “inactive”; that for `CCCCCCCCn1nnc2c([N+](=O)[O-])cccc21`, “inactive”. On to `O=[N+]([O-])c1cccc2c1nnn2Cc1ccccc1`, for which the outcome was inactive. The value for `CCCn1nnc2c([N+](=O)[O-])cccc21` was “inactive”. The result for `CCCn1nc2cccc([N+](=O)[O-])c2n1` reads “inactive”. The result for `CCCCCCCCn1nc2cccc([N+](=O)[O-])c2n1` reads “inactive”; that for `CCCCn1nnc2c([N+](=O)[O-])cccc21`, “inactive”.

With `CCCCn1nc2cccc([N+](=O)[O-])c2n1`, the outcome was inactive.

The record behind these values is ChEMBL document CHEMBL4043160, “Facile alkylation of 4-nitrobenzotriazole and its platelet aggregation inhibitory activity” (Bioorg Med Chem, 2017).
